# Screening data as filed in PubChem BioAssay.
# Shown are actives, neighbours in structure and some others; about 2% of the full set was active somewhere.
# ARFGAP1 inh – inhibitors of rat ARFGAP1; Q62848; Arfgap1-stimulated ARF1 GTP hydrolysis, GDP FP detection; inhibition, % at 16.5 µM; actives 0.26% (n = 360,000); AID 651572;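 active = inhibition above a per-plate limit, mean inhibition of low control wells plus 3 SD, cut at about 25% in these data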
# Target sequence (Q62848 1-136 limits assumed): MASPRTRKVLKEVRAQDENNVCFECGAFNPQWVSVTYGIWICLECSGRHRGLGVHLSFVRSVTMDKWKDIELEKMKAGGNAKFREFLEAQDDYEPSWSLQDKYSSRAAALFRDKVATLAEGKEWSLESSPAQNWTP
#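 Material: truncated rat Arfgap1 GAP domain; Incubation: compound-enzyme preincubation 20 min, reaction 120 min, detection 60 min, 25 °C; Read-out: percent inhibition of Arfgap1-stimulated GTP hydrolysis; Technique: FP, GDP Alexa 633 tracer displaced from anti-GDP antibody, 620/688 nm; Controls: No-Arfgap1 wells (100%) versus DMSO full-reaction wells (0%); Replication: single well per compound.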
# TDP2 absorb – blocks human TDP2 phosphodiesterase activity; O95551; recombinant TDP2, T5PNP hydrolysis, p-nitrophenol absorbance 415 nm; inhibition, % at 12.8 µM; actives 0.34% (n = 370,000); AID 720702;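 active = inhibition above the mean of all tested compounds plus 3 SD, set per campaign, cut at about 25% in these data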
# Target sequence (O95551 whole entry, looked up): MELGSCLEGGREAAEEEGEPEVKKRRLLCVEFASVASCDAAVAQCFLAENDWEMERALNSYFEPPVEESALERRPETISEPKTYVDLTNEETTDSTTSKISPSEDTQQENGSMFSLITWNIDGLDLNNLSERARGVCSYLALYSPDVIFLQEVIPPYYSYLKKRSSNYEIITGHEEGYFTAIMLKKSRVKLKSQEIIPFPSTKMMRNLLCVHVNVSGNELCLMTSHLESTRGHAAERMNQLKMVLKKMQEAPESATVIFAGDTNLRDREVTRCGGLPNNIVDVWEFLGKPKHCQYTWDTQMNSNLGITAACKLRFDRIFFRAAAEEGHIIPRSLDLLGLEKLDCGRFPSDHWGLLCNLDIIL
#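 Test system: human TDP2 enzyme; Input: 120 nM TDP2 per well; Buffer or medium: Mg2+-containing Tris-HCl buffer, pH 7.5; Reagent: 5 mM T5PNP; Dosing: 12.8 µM single point, 1% DMSO; Incubation: reaction 2 h, 37 °C; Detection: p-Nitrophenol epi absorbance; Read-out: % inhibition relative to enzyme-containing and enzyme-free wells; Replicates: single well per compound.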
# UHRF1 binding – blocks human UHRF1 binding to methylated DNA; Q96T88; inhibition, % at 4.4 µM; AID 687016; actives 0.75% (n = 370,000); UHRF1 binding to methylated oligo, TR-FRET; in the data active = inhibition above about 21%;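 note: UHRF1 SRA domain binding a hemimethylated CpG hairpin DNA probe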
# LEDGF integ inh – blocks HIV-1 LEDGF/p75-dependent DNA integration; TR-FRET IN-LEDGF/p75 DNA integration, Eu/Cy5; inhibition, % at 3.7 µM; actives 0.64% (n = 370,000);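 active = inhibition above the screen-wide mean plus 3 SD, cut at about 13% in these data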;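 note: signal is the Cy5 over europium emission ratio at 671 and 618 nm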
# MBD2 inh – blocks human MBD2 binding to methylated DNA | Q9UBB5 | TR-FRET, MBD2 binding to methylated oligonucleotide | actives 0.31% (n = 370,000) | AID 686964 | inhibition, % at 4.4 µM; in the data active = inhibition above about 13%
# ASAP1 GAP inh – blocks human ASAP1-stimulated Arf1 GTP hydrolysis. Q9ULH1. GDP FP detection. inhibition, % at 16.5 µM. actives 0.19% (n = 360,000). AID 624377; in the data active = inhibition above about 25%
# ARFGAP1 confirm – rat ARFGAP1 inhibition, confirmed. actives 30% (n = 890). AID 651608. ARFGAP1-stimulated ARF1 GTP hydrolysis, GDP tracer FP. shares compounds with ARFGAP1 inh. inhibition, % at 16.5 µM;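 active = average inhibition over triplicates above the hit cutoff set in the earlier primary screen, cut at about 25% in these data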
# Numbers stand for hits; 0 = inactive; - = not tested or not shown; + = active, no number.
SMILES,ARFGAP1 inh,TDP2 absorb,UHRF1 binding,LEDGF integ inh,MBD2 inh,ASAP1 GAP inh,ARFGAP1 confirm
Cc1ccc(CSc2ncnc3ccccc23)cc1,25,0,0,0,0,0,0
CC1Cn2c(Cc3ccccc3)nnc2S1 (centres undefined),0,0,0,0,0,0,-
CC(=O)Nc1ccc(NC(=O)CSc2nnc(-c3cccs3)o2)cc1,-,0,0,0,0,-,-
CCNc1nc(NCc2ccccc2)nc(SCC(=O)Nc2ccccc2)n1,27,0,0,0,0,0,0
O=C(CNS(=O)(=O)c1ccc(Br)cc1)N1CCN(c2ccc(F)cc2)CC1,28,0,0,0,0,0,0
Cc1ccc(NC(=O)CN(C)C(=O)c2ccc(Sc3nncn3C)c([N+](=O)[O-])c2)cc1,+,0,0,0,0,0,0
CCCc1cc(=O)[nH]c(SCC(=O)N2CCN(S(=O)(=O)c3ccccc3)CC2)n1,0,0,0,0,0,0,-
C[C@H]1[C@@H](OC(=O)Nc2ccc(Cl)cc2)CC[C@@]23CCCN2C(=O)CCC[C@@H]13,-,0,0,0,0,-,-
Cc1ccc(N2C(=O)CC(Sc3nc(C)cc(C)n3)C2=O)cc1 (centres undefined),25,0,0,0,0,0,0
CCCCS(=O)(=O)N1C2=NC3=C(C(=O)N(CCOC)C3=O)C3N(C)c4ccccc4[C@]23C[C@H]1CO (some centres undefined),-,0,0,0,0,-,-
COc1ccc(-c2csc(NC(=O)CN3C(=O)NC4(CCCC4)C3=O)n2)cc1OC,27,0,0,0,0,0,0
COC(=O)[C@H]1[C@H]2C[C@@H]3c4[nH]c5cc(OC)ccc5c4CCN3C[C@H]2C[C@@H](OC(=O)c2cc(OC)c(OC)c(OC)c2)[C@@H]1OC,28,0,0,0,0,0,0
Cc1ccc2nc(SCC(=O)c3ccc(Cl)cc3)nc(=O)n2c1,27,0,0,0,0,0,50
CN(Cc1ccccc1)C(=O)CN1CCN(S(=O)(=O)c2ccccc2F)CC1,36,0,0,0,0,0,0
CCCN(CCC)CCCNC(=O)c1cc2c(-c3ccc(OC)c(OC)c3)nn(C)c2s1,47,0,23,0,0,0,85
c1ccc(CSc2ncnc3ccccc23)cc1,0,0,0,0,0,0,-
CCN(CC)C(=O)c1ccc(C(CCOC(=O)Oc2ccccc2)c2ccc(OC)cc2)cc1 (centres undefined),-,0,0,0,0,-,-
COC(=O)[C@]12C[C@H](CC(=O)NCc3ccc(C)o3)C(=O)N(Cc3ccco3)C1=C[C@H](C(C)C)O[C@@H]2C1CC1,-,0,0,0,0,-,-
N=c1c2c(-c3ccccc3)c(-c3ccccc3)n(CCc3ccccc3)c2ncn1C1CCC(O)CC1 (centres undefined),-,0,0,0,0,-,-
Cc1oc2c(c1C(=O)O)C(=O)c1ccccc1C2=O,0,0,0,0,0,0,-
COc1ccc(-c2noc(C3CCCN(C(=O)Nc4ccc5c(c4)OCO5)C3)n2)cc1 (centres undefined),-,0,0,0,0,-,-
O=C1ON=C(c2ccccc2)/C1=C/c1ccco1,0,0,0,0,0,0,-
C[C@@H]1C[C@H]2[C@@H]3CCC4=CC(=O)C=C[C@]4(C)[C@@]3(F)[C@@H](O)C[C@]2(C)[C@@]1(O)C(=O)CO,29,0,0,0,0,0,0
CCCN(CCC)S(=O)(=O)c1cccc(C(=O)Nc2ccc3c(c2)OCO3)c1,47,0,0,0,0,0,0
N#Cc1cccc(NC(=O)OC2CCC23CCC(c2ccccc2)CC3)c1 (centres undefined),-,0,0,0,0,-,-
SMILES,ARFGAP1 inh,TDP2 absorb,UHRF1 binding,LEDGF integ inh,MBD2 inh,ASAP1 GAP inh,ARFGAP1 confirm
COc1ccc(CCNC(=S)N2CCN(S(=O)(=O)c3ccc(C)cc3)CC2)cc1,27,0,0,0,0,0,0
C=CCOc1cccc(C2C(C(=O)c3ccco3)=C(O)C(=O)N2Cc2ccco2)c1 (centres undefined),0,0,0,0,0,0,-
Cc1ccccc1CN1CCCCC(NC(=O)C2CCCCC2)C1=O (centres undefined),-,0,0,0,0,-,-
COC(=O)[C@]12C[C@H](CC(=O)N3CCC(c4ccccc4)CC3)C(=O)N(CCC3=CCCCC3)C1=C[C@H](C(C)C)O[C@@H]2C1CC1,-,0,0,0,0,-,-
O=C(NCc1ccccc1C(F)(F)F)C1CC(c2ccc(C(F)(F)F)cc2)=NO1 (centres undefined),28,0,0,0,0,0,0
C=C(C)[C@@H]1CC2=C(OC)C(CC=C(C)C)(CC=C(C)C)C(=O)C(C(=O)c3ccccc3)=C2O1,-,0,0,0,0,-,-
